Results gathered from unrelated publications.
Each line is one published result; the experiments were not run side by side.
Target: Cyclin-dependent kinase 15 (CDK15, Homo sapiens, UniProt Q96Q40)

SMILES | test | conditions | remaining binding [%]
Cc1nc(Cc2cccc(C(F)(F)F)c2)sc1-c1ccc(C(N)=O)nc1 | cell-free assay, competition with immobilised ligand | 1 µM | 86
CN(C)c1ncc(F)c(-c2cnn3ncccc23)n1 | binding | 1 µM | 100
C[C@@H](c1ccc(-n2cnc3c(N)ncnc32)cc1)N1CCc2nn(C)c(Cc3ccccc3)c2C1=O | binding, competition with immobilised ligand | 0.1 µM | 86
O=C(NCCCC1CCCCC1)c1ccc(CNC(=O)c2cnn(-c3ccccc3)c2C(F)(F)F)cc1 | cell-free assay, competition with immobilised ligand | 0.1 µM | 77
O=C(c1ccc(Nc2nccc(-c3cc4ccccc4s3)n2)cc1)N1CCC(N2CCCC2)CC1 | binding, competition with immobilised ligand | 1 µM | 100
c1cnn2ncc(-c3ccnc(N4CCC45COC5)n3)c2c1 | binding | 1 µM | 85
FC(F)(F)Oc1cccc(-c2cnc3ccc(-c4ccncc4)nn23)c1 | cell-free assay, competition with immobilised ligand | 5 µM | 63
COc1ccnn2ncc(-c3ccnc(N(C)C)n3)c12 | binding | 1 µM | 41
O=C(NCCCN1CCOCC1)c1ccc(Nc2ncc(Cl)c(-c3ccc(Cl)s3)n2)cc1 | binding, competition with immobilised ligand | 1 µM | 89
COc1cnc(Nc2cccc(S(N)(=O)=O)c2)nc1N1CCN(c2ccccc2)CC1 | binding, competition with immobilised ligand | 1 µM | 93
CCOC(=O)c1cc2cc(-c3cc(C(=O)NCc4ccc(C(=O)O)cc4)nn3C)ccc2[nH]1 | cell-free assay, competition with immobilised ligand | 0.1 µM | 93
c1cncc(-c2cccc(Nc3nccc(NC4CCCCC4)n3)c2)c1 | binding, competition with immobilised ligand | 10 µM | 76
O=S(=O)(NC1CCC(c2cc(F)ccc2F)(S(=O)(=O)c2ccc(Cl)cc2)CC1)C(F)(F)F (stereo not shown) | cell-free assay, competition with immobilised ligand | 1 µM | 100
O=C(NCC1CCOCC1)c1n[nH]cc1NC(=O)c1c(F)cccc1F | binding, competition with immobilised ligand | 1 µM | 82
O=C(NCCCN1CCOCC1)c1ccc(Nc2nccc(-c3cc4ccccc4s3)n2)cc1 | binding, competition with immobilised ligand | 1 µM | 87
COc1cccc(CNC(=O)c2nc3scc(COCc4ccc(C(=O)O)cc4)c3c(=O)[nH]2)c1 | cell-free assay, competition with immobilised ligand | 1 µM | 97.6
N[C@@H]1CCN(c2nccc(-c3cnn4ncccc34)n2)C1 | binding | 1 µM | 100
CS(=O)(=O)c1cc(C2(NC(=O)c3cncc4c3cnn4-c3ccc(F)cc3)CC2)ccn1 | cell-free assay, competition with immobilised ligand | 1 µM | 100
F[C@@H]1CCN(c2nccc(-c3cnn4ncccc34)n2)C1 | binding | 1 µM | 100
CNC(=O)[C@@H]1CC[C@@H](n2c(-c3ccc4cnccc4c3)nc3ccc(C(=O)NCc4cccc(C(N)=O)c4)cc32)C1 | binding, competition with immobilised ligand | 1 µM | 100
Cc1nc(N2CC[C@@H](O)C2)ncc1-c1cc(C(F)(F)F)cc2[nH]ncc12 | binding, competition with immobilised ligand | 1 µM | 81
CN(C)c1nccc(-c2cnn3ncccc23)n1 | binding | 1 µM | 100
